# Measurements as given in ChEMBL document CHEMBL4196066, “Design and synthesis of furyl/thineyl pyrroloquinolones based on natural alkaloid perlolyrine, lead to the discovery of potent and selective PDE5 inhibitors” (Eur J Med Chem, 2018).
# Tests used:
# [1] = target: cGMP-specific 3',5'-cyclic phosphodiesterase (Homo sapiens, UniProt O76074); experiment: Inhibition of N-terminal GST-tagged full length recombinant human PDE5A1 catalytic domain expressed in Baculovirus infected Sf9 insect cells using FAM-cGMP as substrate after 1 hr by fluorescence polarization assay
# Homo sapiens [2] = species: Homo sapiens; experiment: Selectivity ratio of IC50 for N-terminal GST-tagged full length recombinant human PDE1A to IC50 for N-terminal GST-tagged full length recombinant human PDE5A1 catalytic domain
# Homo sapiens [3] = species: Homo sapiens; experiment: Selectivity ratio of IC50 for N-terminal FLAG-tagged human PDE2A1 (2 to 941 residues) to IC50 for N-terminal GST-tagged full length recombinant human PDE5A1 catalytic domain
# Homo sapiens [4] = species: Homo sapiens; experiment: Selectivity ratio of IC50 for N-terminal GST-tagged recombinant human PDE3B (592 end residues) to IC50 for N-terminal GST-tagged full length recombinant human PDE5A1 catalytic domain
# Homo sapiens [5] = species: Homo sapiens; experiment: Selectivity ratio of IC50 for N-terminal GST-tagged full length recombinant human PDE4A1A to IC50 for N-terminal GST-tagged full length recombinant human PDE5A1 catalytic domain
# Homo sapiens [6] = species: Homo sapiens; experiment: Selectivity ratio of IC50 for N-terminal GST-tagged full length recombinant human PDE6C to IC50 for N-terminal GST-tagged full length recombinant human PDE5A1 catalytic domain
# Thoracic aorta [7] = experiment: Vasorelaxant activity in norepinephrine-pretreated New Zealand rabbit thoracic aorta assessed as increase in aortic relaxation at 1 uM measured after 15 mins relative to control; assay type: functional, Oryctolagus cuniculus; set-up: scale not given: the % may be the effect or the level left
# Procedure, shortened: (§1)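 Thoracic aortic rings from New Zealand white rabbits were held in Krebs buffer at 2 g resting tension (0%) and equilibrated 2 h. Rings were contracted to maximum with 1 µM norepinephrine (100%). Compounds were added cumulatively at 15 min intervals, with tension recorded 15 min after each dose. Relaxation % = (max − recorded)/(max − 2 g) × 100; n = 1–2 rings.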
# [8] = target: Cone cGMP-specific 3',5'-cyclic phosphodiesterase subunit alpha' (Homo sapiens, UniProt P51160); experiment: Inhibition of N-terminal GST-tagged full length recombinant human PDE6C expressed in Baculovirus infected Sf9 insect cells using […] as substrate after 1 hr by fluorescence polarization assay
# Sequence of Cone cGMP-specific 3',5'-cyclic phosphodiesterase subunit alpha' (P51160 whole entry): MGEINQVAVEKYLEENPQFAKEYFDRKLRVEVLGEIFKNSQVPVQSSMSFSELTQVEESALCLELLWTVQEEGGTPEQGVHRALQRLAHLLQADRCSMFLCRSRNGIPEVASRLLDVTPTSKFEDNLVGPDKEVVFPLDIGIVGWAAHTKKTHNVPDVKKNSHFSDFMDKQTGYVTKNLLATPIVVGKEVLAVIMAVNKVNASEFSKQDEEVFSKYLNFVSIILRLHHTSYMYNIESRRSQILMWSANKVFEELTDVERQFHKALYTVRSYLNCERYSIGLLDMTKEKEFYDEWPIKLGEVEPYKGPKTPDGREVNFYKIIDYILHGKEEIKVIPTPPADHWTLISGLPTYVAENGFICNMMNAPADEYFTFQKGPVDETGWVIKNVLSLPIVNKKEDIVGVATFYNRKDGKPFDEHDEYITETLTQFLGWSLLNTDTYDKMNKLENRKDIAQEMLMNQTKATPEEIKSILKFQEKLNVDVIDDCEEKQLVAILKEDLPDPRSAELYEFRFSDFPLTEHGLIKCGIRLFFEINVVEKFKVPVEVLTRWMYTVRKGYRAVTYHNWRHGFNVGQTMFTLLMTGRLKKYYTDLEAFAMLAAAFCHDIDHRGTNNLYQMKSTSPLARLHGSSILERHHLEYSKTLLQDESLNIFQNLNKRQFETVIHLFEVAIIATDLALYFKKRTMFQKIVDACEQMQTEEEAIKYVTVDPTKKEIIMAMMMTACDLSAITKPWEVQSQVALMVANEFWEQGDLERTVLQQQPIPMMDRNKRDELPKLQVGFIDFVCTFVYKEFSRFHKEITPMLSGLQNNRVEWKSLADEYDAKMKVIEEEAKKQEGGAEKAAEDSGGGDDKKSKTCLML
# [9] = target: Dual specificity calcium/calmodulin-dependent 3',5'-cyclic nucleotide phosphodiesterase 1A (Homo sapiens) (UniProt P54750); experiment: Inhibition of N-terminal GST-tagged full length recombinant human PDE1A expressed in Baculovirus infected Sf9 insect cells at 6 uM using FAM-cAMP as substrate after 1 hr by fluorescence polarization assay relative to control
# Sequence of Dual specificity calcium/calmodulin-dependent 3',5'-cyclic nucleotide phosphodiesterase 1A (Homo sapiens) (P54750 whole entry, the tested form may be a part): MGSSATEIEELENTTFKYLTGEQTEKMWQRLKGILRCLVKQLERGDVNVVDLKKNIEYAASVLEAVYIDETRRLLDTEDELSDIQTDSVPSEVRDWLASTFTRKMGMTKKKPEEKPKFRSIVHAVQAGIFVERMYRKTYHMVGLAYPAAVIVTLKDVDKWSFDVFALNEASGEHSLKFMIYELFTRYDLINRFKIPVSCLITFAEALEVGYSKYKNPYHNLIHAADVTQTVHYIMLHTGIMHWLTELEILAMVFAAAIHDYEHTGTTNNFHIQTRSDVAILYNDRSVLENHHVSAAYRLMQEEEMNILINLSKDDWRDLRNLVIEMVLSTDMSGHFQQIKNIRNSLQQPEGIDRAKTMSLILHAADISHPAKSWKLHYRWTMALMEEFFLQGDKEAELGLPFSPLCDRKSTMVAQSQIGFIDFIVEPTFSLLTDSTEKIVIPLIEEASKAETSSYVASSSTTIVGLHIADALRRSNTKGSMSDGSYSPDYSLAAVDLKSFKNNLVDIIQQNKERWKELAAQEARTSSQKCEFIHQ
# [10] = target: cGMP-dependent 3',5'-cyclic phosphodiesterase (Homo sapiens) (UniProt O00408); experiment: Inhibition of N-terminal FLAG-tagged human PDE2A1 (2 to 941 residues) expressed in Baculovirus infected Sf9 insect cells at 6 uM using FAM-cAMP as substrate after 1 hr by fluorescence polarization assay relative to control
# Sequence of cGMP-dependent 3',5'-cyclic phosphodiesterase (Homo sapiens) (O00408 whole entry, the tested form may be a part): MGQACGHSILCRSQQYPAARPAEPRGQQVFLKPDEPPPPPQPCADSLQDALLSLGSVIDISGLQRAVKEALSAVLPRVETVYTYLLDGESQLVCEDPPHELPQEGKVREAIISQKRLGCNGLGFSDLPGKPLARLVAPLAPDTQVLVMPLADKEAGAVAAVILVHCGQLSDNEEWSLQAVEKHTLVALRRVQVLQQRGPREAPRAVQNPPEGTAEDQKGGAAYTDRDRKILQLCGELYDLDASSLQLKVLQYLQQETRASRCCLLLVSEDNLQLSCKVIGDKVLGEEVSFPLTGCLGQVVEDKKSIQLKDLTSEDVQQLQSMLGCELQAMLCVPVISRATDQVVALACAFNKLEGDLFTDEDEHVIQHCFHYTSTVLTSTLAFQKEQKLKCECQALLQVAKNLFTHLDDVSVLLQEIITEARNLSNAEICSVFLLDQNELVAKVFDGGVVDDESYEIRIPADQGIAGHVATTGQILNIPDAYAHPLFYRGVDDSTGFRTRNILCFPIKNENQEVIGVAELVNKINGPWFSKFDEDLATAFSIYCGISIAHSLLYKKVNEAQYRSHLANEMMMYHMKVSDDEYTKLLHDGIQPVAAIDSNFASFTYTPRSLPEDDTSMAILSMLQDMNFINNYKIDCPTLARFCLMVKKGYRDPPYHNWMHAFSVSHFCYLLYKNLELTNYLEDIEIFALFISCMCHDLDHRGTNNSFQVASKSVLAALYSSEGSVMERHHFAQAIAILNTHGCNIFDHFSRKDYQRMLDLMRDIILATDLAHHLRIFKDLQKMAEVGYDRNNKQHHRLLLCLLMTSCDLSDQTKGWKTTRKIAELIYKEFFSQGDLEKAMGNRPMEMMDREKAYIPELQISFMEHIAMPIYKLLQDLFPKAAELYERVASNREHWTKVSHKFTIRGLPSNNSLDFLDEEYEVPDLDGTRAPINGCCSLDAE
# [11] = target: cGMP-inhibited 3',5'-cyclic phosphodiesterase 3B (Homo sapiens) (UniProt Q13370); experiment: Inhibition of N-terminal GST-tagged recombinant human PDE3B (592 end residues) expressed in Baculovirus infected Sf9 insect cells at 6 uM using FAM-cAMP as substrate after 1 hr by fluorescence polarization assay relative to control
# Sequence of cGMP-inhibited 3',5'-cyclic phosphodiesterase 3B (Homo sapiens) (Q13370 whole entry, looked up): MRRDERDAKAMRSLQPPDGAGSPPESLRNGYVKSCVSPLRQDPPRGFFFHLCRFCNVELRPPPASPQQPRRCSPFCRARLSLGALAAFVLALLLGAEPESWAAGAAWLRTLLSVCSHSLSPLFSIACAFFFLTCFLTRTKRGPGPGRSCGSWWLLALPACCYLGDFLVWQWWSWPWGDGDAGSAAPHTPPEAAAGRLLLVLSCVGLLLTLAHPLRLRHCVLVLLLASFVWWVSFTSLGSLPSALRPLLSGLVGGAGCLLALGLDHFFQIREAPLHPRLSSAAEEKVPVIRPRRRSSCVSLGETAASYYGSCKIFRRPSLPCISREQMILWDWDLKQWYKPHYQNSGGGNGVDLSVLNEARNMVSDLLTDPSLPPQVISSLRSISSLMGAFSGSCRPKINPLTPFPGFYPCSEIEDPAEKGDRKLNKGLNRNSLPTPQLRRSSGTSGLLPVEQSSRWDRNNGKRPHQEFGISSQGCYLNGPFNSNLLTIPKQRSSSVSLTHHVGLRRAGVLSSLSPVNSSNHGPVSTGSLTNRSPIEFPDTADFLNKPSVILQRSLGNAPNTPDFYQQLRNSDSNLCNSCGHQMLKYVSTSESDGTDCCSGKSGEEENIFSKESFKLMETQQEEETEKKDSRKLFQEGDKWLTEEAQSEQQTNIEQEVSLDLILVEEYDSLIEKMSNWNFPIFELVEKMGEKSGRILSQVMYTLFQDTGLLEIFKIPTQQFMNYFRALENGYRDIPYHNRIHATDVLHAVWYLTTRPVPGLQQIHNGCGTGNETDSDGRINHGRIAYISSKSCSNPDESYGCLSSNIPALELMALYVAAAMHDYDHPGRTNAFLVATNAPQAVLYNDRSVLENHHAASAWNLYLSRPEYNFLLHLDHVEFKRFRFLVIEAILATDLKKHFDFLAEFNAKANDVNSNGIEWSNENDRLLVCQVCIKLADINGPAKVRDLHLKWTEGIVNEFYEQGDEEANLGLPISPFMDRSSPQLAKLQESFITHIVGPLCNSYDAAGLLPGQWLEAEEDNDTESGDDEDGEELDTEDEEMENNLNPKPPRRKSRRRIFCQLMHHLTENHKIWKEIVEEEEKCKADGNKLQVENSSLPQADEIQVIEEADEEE
# [12] = target: 3',5'-cyclic-AMP phosphodiesterase 4A (Homo sapiens) (UniProt P27815); experiment: Inhibition of N-terminal GST-tagged full length recombinant human PDE4A1A expressed in Baculovirus infected Sf9 insect cells at 1.5 uM using FAM-cAMP as substrate after 1 hr by fluorescence polarization assay relative to control
# Sequence of 3',5'-cyclic-AMP phosphodiesterase 4A (Homo sapiens) (P27815 whole entry): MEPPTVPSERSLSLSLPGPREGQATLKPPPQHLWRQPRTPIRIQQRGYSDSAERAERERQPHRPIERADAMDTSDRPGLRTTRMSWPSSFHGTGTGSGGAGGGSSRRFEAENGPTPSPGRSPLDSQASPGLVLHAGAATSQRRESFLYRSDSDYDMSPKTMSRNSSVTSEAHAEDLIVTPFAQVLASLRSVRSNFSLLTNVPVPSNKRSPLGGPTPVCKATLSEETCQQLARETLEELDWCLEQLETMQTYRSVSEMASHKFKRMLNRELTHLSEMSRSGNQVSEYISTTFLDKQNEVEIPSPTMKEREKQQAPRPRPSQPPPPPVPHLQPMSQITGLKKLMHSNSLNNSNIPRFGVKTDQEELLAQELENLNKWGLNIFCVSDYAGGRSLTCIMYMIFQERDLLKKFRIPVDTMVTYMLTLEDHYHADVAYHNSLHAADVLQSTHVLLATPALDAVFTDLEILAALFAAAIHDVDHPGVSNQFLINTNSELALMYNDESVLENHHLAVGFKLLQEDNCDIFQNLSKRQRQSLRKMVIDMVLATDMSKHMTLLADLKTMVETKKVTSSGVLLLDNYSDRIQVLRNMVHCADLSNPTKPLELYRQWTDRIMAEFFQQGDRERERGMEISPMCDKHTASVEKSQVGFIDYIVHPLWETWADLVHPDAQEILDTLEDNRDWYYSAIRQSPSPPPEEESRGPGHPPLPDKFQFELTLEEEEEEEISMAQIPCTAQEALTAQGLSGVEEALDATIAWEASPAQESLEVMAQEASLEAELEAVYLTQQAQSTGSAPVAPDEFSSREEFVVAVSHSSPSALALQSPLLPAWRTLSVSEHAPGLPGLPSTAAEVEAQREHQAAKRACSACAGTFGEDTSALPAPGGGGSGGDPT
# [13] = target: Dual specificity calcium/calmodulin-dependent 3',5'-cyclic nucleotide phosphodiesterase 1A (Homo sapiens) (UniProt P54750); experiment: Inhibition of N-terminal GST-tagged full length recombinant human PDE1A expressed in Baculovirus infected Sf9 insect cells at 5.5 uM using FAM-cAMP as substrate after 1 hr by fluorescence polarization assay relative to control
# [14] = target: cGMP-dependent 3',5'-cyclic phosphodiesterase (Homo sapiens) (UniProt O00408); experiment: Inhibition of N-terminal FLAG-tagged human PDE2A1 (2 to 941 residues) expressed in Baculovirus infected Sf9 insect cells at 5.5 uM using FAM-cAMP as substrate after 1 hr by fluorescence polarization assay relative to control
# [15] = target: cGMP-inhibited 3',5'-cyclic phosphodiesterase 3B (Homo sapiens) (UniProt Q13370); experiment: Inhibition of N-terminal GST-tagged recombinant human PDE3B (592 end residues) expressed in Baculovirus infected Sf9 insect cells at 5.5 uM using FAM-cAMP as substrate after 1 hr by fluorescence polarization assay relative to control
# [16] = target: 3',5'-cyclic-AMP phosphodiesterase 4A (Homo sapiens) (UniProt P27815); experiment: Inhibition of N-terminal GST-tagged full length recombinant human PDE4A1A expressed in Baculovirus infected Sf9 insect cells at 1 uM using FAM-cAMP as substrate after 1 hr by fluorescence polarization assay relative to control
# Thoracic aorta [17] = experiment: Vasorelaxant activity in norepinephrine-pretreated New Zealand rabbit thoracic aorta assessed as increase in aortic relaxation at 10 uM measured after 15 mins relative to control; assay type: functional, Oryctolagus cuniculus; set-up: scale not given: the % may be the effect or the level left; procedure, shortened: as §1
# [18] = target: Dual specificity calcium/calmodulin-dependent 3',5'-cyclic nucleotide phosphodiesterase 1A (Homo sapiens) (UniProt P54750); experiment: Inhibition of N-terminal GST-tagged full length recombinant human PDE1A expressed in Baculovirus infected Sf9 insect cells at 12.5 uM using FAM-cAMP as substrate after 1 hr by fluorescence polarization assay relative to control
# [19] = target: cGMP-dependent 3',5'-cyclic phosphodiesterase (Homo sapiens) (UniProt O00408); experiment: Inhibition of N-terminal FLAG-tagged human PDE2A1 (2 to 941 residues) expressed in Baculovirus infected Sf9 insect cells at 12.5 uM using FAM-cAMP as substrate after 1 hr by fluorescence polarization assay relative to control
# [20] = target: cGMP-inhibited 3',5'-cyclic phosphodiesterase 3B (Homo sapiens) (UniProt Q13370); experiment: Inhibition of N-terminal GST-tagged recombinant human PDE3B (592 end residues) expressed in Baculovirus infected Sf9 insect cells at 12.5 uM using FAM-cAMP as substrate after 1 hr by fluorescence polarization assay relative to control
# [21] = target: 3',5'-cyclic-AMP phosphodiesterase 4A (Homo sapiens) (UniProt P27815); experiment: Inhibition of N-terminal GST-tagged full length recombinant human PDE4A1A expressed in Baculovirus infected Sf9 insect cells at 3 uM using FAM-cAMP as substrate after 1 hr by fluorescence polarization assay relative to control
Compound,IC50 [1] [nM],Ratio IC50 (Homo sapiens [2]),Ratio IC50 (Homo sapiens [3]),Ratio IC50 (Homo sapiens [4]),Ratio IC50 (Homo sapiens [5]),Ratio IC50 (Homo sapiens [6]),IC50 [8] [nM],further results
CCc1ccc(C2c3[nH]c4ccccc4c(=O)c3CN2c2ncc(-c3ccccn3)cn2)s1 (racemic),0.6,> 10000,> 10000,> 10000,> 2500,8,4.8,Activity (Thoracic aorta [7]): >90%; inhibition [9]: 2.5%; inhibition [10]: 7%; inhibition [11]: 2.5%; inhibition [12]: 3%
CCc1ccc(C2c3[nH]c4ccccc4c(=O)c3CN2c2ncc(-c3ccccn3)cn2)o1 (racemic),0.54,> 10000,> 10000,> 10000,> 2500,4.3,2.3,Activity (Thoracic aorta [7]): >90%; inhibition [13]: 2.5%; inhibition [14]: 10%; inhibition [15]: 8%; inhibition [16]: 5%
CCc1ccc(C2c3[nH]c4ccccc4c(=O)c3CN2c2ncc(Br)cn2)s1 (stereo unspecified),3.28,,,,,,,
CCc1ccc(C2c3[nH]c4ccccc4c(=O)c3CN2c2ncc(-c3ccc(OC)c(OC)c3)cn2)s1 (stereo unspecified),1.25,,,,,,,
CCc1ccc(C2c3[nH]c4ccccc4c(=O)c3CN2c2ccc(-c3ccccn3)cn2)s1 (stereo unspecified),1.2,,,,,,,
CCc1ccc([C@H]2c3[nH]c4ccccc4c(=O)c3CN2c2ncc(-c3ccccn3)cn2)o1,0.97,> 10000,> 10000,> 10000,> 2500,3.9,3.8,Activity (Thoracic aorta [17]): 30%; inhibition [18]: 7.5%; inhibition [19]: 51%; inhibition [20]: 10%; inhibition [21]: 12%
CCc1ccc(C2c3[nH]c4ccccc4c(=O)c3CN2c2ncc(-c3cccnc3)cn2)s1 (stereo unspecified),0.67,,,,,,,
CCc1ccc(C2c3[nH]c4ccccc4c(=O)c3CN2c2ccccn2)s1 (stereo unspecified),2.85,,,,,,,
